Measurements from ChEMBL document CHEMBL6083224, “A novel aurone RNA CAG binder inhibits the huntingtin RNA-protein interaction” (RSC Med Chem, 2024).
The source made the active and inactive calls. The calls are words filed in the database; no cut-off is given here.

Columns and labels:
Type in all cases: nucleic-acid assay
[1] = tested on: r(CUG) repeat expansion; test: Binding affinity to CUG (5-GGUCGCUGCUGCACGAAAGUGCUGCUGCGACC-3) RNA (unknown origin) assessed as change in fluorescence intensity
[2] = tested on: TAR RNA; test: Binding affinity to HIV-1 TAR (5-GGCAGAUCUGAGCCUGGGAGCUCUCUGCC-3) RNA assessed as change in fluorescence intensity; conditions: Human immunodeficiency virus 1
[3] = tested on: Rev responsive element (RRE) RNA; test: Binding affinity to HIV-1 RRE-IIB (5-GGUCUGGGCGCAGCGCAAGCUGACGGUACAGGCC-3) RNA assessed as change in fluorescence intensity; conditions: Human immunodeficiency virus 1
[4] = tested on: CAG repeat expansion; test: Binding affinity to CAG (5-GCAGCAGCUUCGGCAGCAGC-3) repeat RNA (unknown origin) by spectrophotometric analysis
Summary of the method: (§1)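 The compound was titrated with RNA, and electronic absorption spectra were recorded on a two-beam UV-vis spectrophotometer. Binding constants were calculated from the spectrophotometric titration data.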

[5] = tested on: CAG repeat expansion; test: Binding affinity to HTT exon 1 (CAG)51 repeat RNA (unknown origin) assessed as reduction in human MID1 binding to HTT exon 1 (CAG)51 repeat RNA at 100 uM by Western blot analysis
Summary of the method: (§2)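 Biotinylated RNA was folded in 10 mM Tris pH 7, 100 mM KCl, 10 mM MgCl₂ (72 °C for 10 min, then cooled to room temperature). 80 pmol of RNA was loaded onto streptavidin-agarose beads in buffer D for 30 min at room temperature. HEK293T protein extract was bound overnight at 4 °C. After washes, bound proteins were eluted at 95 °C for 10 min, and MID1 was detected by anti-MID1 western blot.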

[6] = tested on: CAG repeat expansion; test: Binding affinity to CAG (5-GCAGCAGCUUCGGCAGCAGC-3) repeat RNA (unknown origin) assessed as hypochromic red shift by spectrophotometric analysis; summary of the method: as §1
[7] = tested on: CAG repeat expansion; test: Binding affinity to CAG (5-GCAGCAGCUUCGGCAGCAGC-3) repeat RNA (unknown origin) assessed as binding constant; summary of the method: as §1
[8] = tested on: CAG repeat expansion; test: Binding affinity to HTT exon 1 (CAG)51 repeat RNA (unknown origin) assessed as reduction in human MID1 binding to HTT exon 1 (CAG)51 repeat RNA by Western blot analysis; conditions: dose 1-100 µM; summary of the method: as §2

What does the source list for `O=C1/C(=C/c2c3ccccc3cc3ccccc23)Oc2ccccc21`?
Activity [1]: inactive; Activity [2]: Active; Activity [3]: Active; Activity [4]: inactive; Activity [5]: inactive

For `CN(C)CCOc1ccc(/C=C2\Oc3cc(OCCN(C)C)ccc3C2=O)cc1`, which Activity [1] is on record?
The Activity was “No effect”.

What about the Activity [2] of the same compound?
The Activity was “No effect”.

What about the Activity [3] of the same compound?
The Activity was “No effect”.

What about the Activity [6] of the same compound?
The Activity was “Active”.

And the K [7]?
Its K is 1.4 10^5/M.

What about the Activity [5] of the same compound?
Its Activity is “Active”.

And the Activity [8]?
Its Activity is “Dose-dependent-effect”.
